High-throughput results from PubChem.
Rows were chosen to be rich in hits. Some 9.2% of all compounds tested hit in one or more screens of this group.
Autophagy mod: alters autophagy in cells; MEF GFP-LC3 puncta imaging; test concentration mostly 10 µM; calls only at 10 µM (by protocol); actives 0.98% (n = 190,000); AID 463193;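 active means percentage of spot-positive cells more than 3 SD above its plate mean, without a fluorescence outlier flag or 80% toxicity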
HCT116 PTEN-null: PTEN-deleted cell growth suppression; HCT116 PTEN-null viability, CellTiter-Glo, 60 h; hits give low values; viability, % at 10 µM; AID 827; actives 1.2% (n = 140,000);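 active means viability at or below a set limit, 4 SD under the median of all tested compounds, cut at about 3.7% in these data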;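 further: PTEN knockout HCT116 line with beta catenin targeted HCT116 as companion control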
L major viab: reduces viability of Leishmania major promastigotes | resazurin fluorescence viability | inhibition, % at 10 µM | actives 9% (n = 200,000) | AID 1063; in the data active means inhibition above about 50%;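 further: promastigotes grown with compound for 44 hours at 28 °C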
HCT116 bCat-KO: beta-catenin-lacking colon tumor cell growth suppression. actives 1.5% (n = 140,000). viability, % at 10 µM. HCT116 beta-catenin knockout viability, CellTiter-Glo, 60 h; hits give low values. AID 818;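 active means viability at or under a set limit, the compound median less 4 SD, cut at about 6% in these data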
Dynein transport: blocks dynein driven cargo transport along microtubules. 3617.4 mouse cells, GR-EGFP nuclear translocation imaging; test concentration mostly 20 µM; stimulated with dexamethasone, 1 µM; hits give low values. z-score, hits read low. actives 0.47% (n = 220,000);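 active means plate z-score of nuclear minus cytoplasmic receptor signal below a set negative limit, without overly bright fluorescence or cell loss, cut at about -3.5 in these data, passing the limit was not always enough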;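 further: z-score of nuclear minus cytoplasmic ring GR-EGFP intensity difference per well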
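Buffer or medium: tet-free, stripped-serum medium; Also added: dexamethasone, 1.0 µM final; Technique: high-content fluorescence imaging after fixation; Times: 48 h induction, 1 h compound, 30 min dex at 37 °C; Read-out: per-cell GR-EGFP intensity, nucleus versus surrounding cytoplasmic ring, well-averaged.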
Numbers stand for hits; i = inactive; nt = no result given; + = active, no number.

SMILES	Autophagy mod	HCT116 PTEN-null	L major viab	HCT116 bCat-KO	Dynein transport
O=C(Nc1nnc(-c2ccc3c(c2)OCCO3)o1)C1CCCCC1	i	nt	72.4	nt	i
CS(=O)(=O)N(Cc1ccccc1)c1ccccc1C(=O)O	i	i	i	i	i
COc1ccc(C(CC(=O)c2ccccc2)CC(=O)c2ccccc2)cc1OC	i	nt	51	nt	i
Cc1ccc(-c2nc3c(=O)n(C)c4ccccc4c3o2)cc1	i	i	63	i	i
CCCCNC(=O)CCCCCNS(=O)(=O)c1ccc(OC)cc1	i	i	i	i	i
O=C(CN1CCN(c2ccc(O)cc2)CC1)Nc1cc([N+](=O)[O-])ccc1Cl	+	i	i	i	i
O=c1c2cc(N3CCOCC3)ccc2[nH]c(=S)n1Cc1ccccc1Cl	i	nt	i	nt	i
Cc1cc(C)n2nc(SCc3nnc(-c4ccc(F)cc4)o3)nc2n1	i	nt	i	nt	i
N#CC1=C(N)OC2=C(C(=O)CC(c3ccccc3)C2)C1c1ccoc1 (centres undefined)	i	i	i	i	i
CCOC(=O)c1cccc(Nc2ncnc3ccc(C)cc23)c1	i	i	56	i	i
O=C(Nc1nc(-c2ccccn2)cs1)c1ccc(Br)s1	+	i	100	i	i
COc1ccccc1N(Cc1cc(=O)[nH]c2ccccc12)C(=O)c1ccccc1	nt	nt	nt	nt	i
COC(=O)c1sccc1NC(=O)CC1NCCNC1=O (centres undefined)	nt	nt	nt	nt	i
Cn1ccnc1C(=O)c1ccc(Cl)c(S(=O)(=O)N2CCOCC2)c1	nt	nt	nt	nt	i
COc1cc(NC(=O)CN2CCCCC2C)c(C)cc1[N+](=O)[O-] (centres undefined)	i	i	69.3	i	i
O=C(C[n+]1ccc(C(=O)NCc2ccccc2)cc1)c1ccc2c(c1)OCCO2	i	nt	i	nt	i
N=c1n(CCN2CCOCC2)c2ccccc2n1CC(=O)c1ccc(Cl)c(Cl)c1	i	i	65.6	i	i
C/C(=N\N1CCN(C)CC1)c1ccc(OC(F)F)cc1	+	nt	i	nt	i
O=c1c(Cl)c(N2CCN(c3ccc(F)cc3)CC2)cnn1C12CC3CC(CC(C3)C1)C2	i	i	62	i	i
CCCc1ccc(-c2cc(C(=O)N/N=C/c3ccc([N+](=O)[O-])o3)c3ccccc3n2)cc1	i	i	99.9	i	i
N#Cc1ccc(CSc2nnc(Cc3cccs3)n2Cc2ccco2)cc1	+	i	i	i	i
CC(C)(CO)Nc1nc(N2CCCC2)nc(N2CCCC2)n1	i	i	100	i	i
Cn1ncc(C#N)c1NC(=O)C1CC(c2ccccc2Cl)=NO1 (centres undefined)	nt	nt	nt	nt	i
CN(CCOCCOc1ccc2ccccc2c1)Cc1ccccc1	i	i	100	i	i
Cc1cccc(-n2ccnc2SCC(=O)N2CCCc3ccccc32)c1C	i	i	60	i	i
SMILES	Autophagy mod	HCT116 PTEN-null	L major viab	HCT116 bCat-KO	Dynein transport
COc1ccc(CSc2nc(C)cc(C)c2S(C)(=O)=O)cc1	i	nt	i	nt	i
CN1CCN(C2=C(NS(=O)(=O)c3cccs3)C(=O)c3ccccc3C2=O)CC1	nt	nt	nt	nt	i
COc1ccc(/C=C/C(=O)NC2CCCCCC2)cc1S(=O)(=O)N1CCOCC1	i	i	98	i	i
COc1ccc(-c2csc(NC(=S)NC(=O)c3ccco3)n2)cc1	+	nt	i	nt	i
CCc1ccc(-c2nc(CN3CCC(C(=O)N4CCN(c5ccccn5)CC4)CC3)c(C)o2)cc1	i	1.1	83.9	1.9	i
O=C(Nc1nc2ccccc2s1)c1cc2c(s1)-c1ccccc1OC2	+	i	i	i	i
Cc1cc(C(=O)CSc2nc3ccccc3[nH]2)c(C)n1C	i	i	i	i	i
CC(C)(C)N(NC(=O)Nc1ccc(F)cc1)C(=O)c1ccccc1	i	i	i	i	i
Cc1ccc(N2C(=O)C3C(C2=O)C2C=CC3C23CC3)c([N+](=O)[O-])c1 (centres undefined)	i	nt	i	nt	i
CCN(CC)S(=O)(=O)c1cc(NC(=O)COC(=O)c2ccc(NC(=O)CC#N)cc2)ccc1C	i	nt	i	nt	i
Cc1ccccc1OCC(=O)N1N=C(c2cccnc2)CC1(O)C(F)(F)F (centres undefined)	i	i	50.5	i	i
CCCCNC(=O)NNc1nc(Cl)cc(C)c1C#N	i	nt	i	nt	i
CC(SCc1ccccc1)C(=O)N/N=C/c1ccc(OCC(=O)NCc2ccco2)cc1 (centres undefined)	i	i	i	i	i
Cc1c(Cl)cccc1NC(=O)c1cccc(OC(F)F)c1	i	i	99.3	i	i
CCOC(=O)c1cnc(Nc2nc3ccccc3o2)nc1CSC(=S)N(CC)CC	i	i	100	i	i
Cc1cc(NCCCn2ccnc2)n2ncc(-c3ccccc3)c2n1	i	i	89.5	i	i
Cc1nc2ccccc2c2c1C(=O)NC2=O	nt	nt	nt	nt	i
CCOC(=O)C1(CCOc2ccccc2)CCN(Cc2cccn2-c2cccnc2)CC1	i	nt	i	nt	i
COc1ccc(NC(=S)N/N=C/c2cccn2Cc2ccc(F)cc2)cc1	i	nt	i	nt	i
CCCCN(C)CCC(=O)Nc1ccc(C)cc1	i	i	90	i	i
C/C(=N\NC(=O)c1cccc(F)c1)c1ccc(Br)s1	i	i	i	i	i
c1ccc(CN2CCN(c3nc(N4CCOCC4)c4ccccc4n3)CC2)cc1	+	nt	i	nt	i
Cc1ccc2ccccc2c1Cn1c(-n2ccnc2)nc2c1c(=O)n(C)c(=O)n2C	i	i	i	i	i
O=C1C(NS(=O)(=O)c2cccs2)=C(N2CCN(c3cccc(C(F)(F)F)c3)CC2)C(=O)c2ccccc21	i	i	61.8	i	i
O=C(Nc1ccc(F)cc1)C(=O)c1c(O)[nH]c2ccc([N+](=O)[O-])cc12	nt	nt	nt	nt	i
SMILES	Autophagy mod	HCT116 PTEN-null	L major viab	HCT116 bCat-KO	Dynein transport
O=C(c1ccccc1F)N1CCN(c2ccc([N+](=O)[O-])c3cccnc23)CC1	i	nt	63.4	nt	i
CON(c1nc(N(C)C)nc(N(C)C)n1)S(=O)(=O)c1ccccc1Cl	i	i	64.6	i	i
O=C(Nc1ccncc1)c1ccc2c(c1)C(=O)N(C1CCCCC1)C2=O	i	i	i	i	i
C[n+]1cccc(C2C(C#N)=C(N)Oc3c2ccc2ccccc32)c1 (centres undefined)	nt	nt	nt	nt	i
CCOC(=O)/C(C#N)=C/Nc1cc(C(=O)OCC)cc2c(OC)c(OC)ccc12	nt	nt	nt	nt	i
CCOC(=O)c1ccc(NC(=O)CSc2ccc(-c3ccncc3)nn2)cc1	i	nt	74.9	nt	i
O=C(Nn1cc(C(=O)Nc2ccccc2F)c2ccccc2c1=O)c1cnccn1	i	nt	73.7	nt	i
CC(=O)c1ccc(N(C(=O)c2csnn2)C(C(=O)NC(C)(C)C)c2cccs2)cc1 (centres undefined)	i	nt	i	nt	i
CCC(=O)NC(C)C(c1cccs1)N1CCOCC1 (centres undefined)	i	nt	i	nt	i
Cc1cc(C)c2c3c(sc2n1)C(c1cccc(F)c1)C(C#N)=C(N)O3 (centres undefined)	i	i	89	i	i
COc1ccccc1N1CCN(C(=O)COc2ccc(S(=O)(=O)NC(C)C)cc2)CC1	i	nt	i	nt	i
O=C(c1cccs1)N1CCN=C1SCc1ccc(F)cc1	nt	nt	nt	nt	i
CCc1ccc(NC(=O)N2CCN(c3ccc(F)cc3)CC2)cc1	i	nt	i	nt	i
